# In ChEMBL document CHEMBL4184326, “Development of Thioaryl-Based Matrix Metalloproteinase-12 Inhibitors with Alternative Zinc-Binding Groups: Synthesis, Potentiometric, NMR, and Crystallographic Studies” (J Med Chem, 2018):
# The source made the active and inactive calls. The calls are words filed in the database; no cut-off is given here.
# How the values were obtained:
# [1] = target: Matrix metalloproteinase-9 (Homo sapiens, UniProt P14780); assay: Inhibition of recombinant human MMP-9 using Mca-Lys-Pro-Leu-Gly-Leu-Dap(Dnp)-Ala-Arg-NH2 as substrate preincubated for 3 hrs followed by substrate addition measured every 10 secs for 15 mins by fluorometric assay
# Matrix metalloproteinase-9, sequence (P14780 whole entry): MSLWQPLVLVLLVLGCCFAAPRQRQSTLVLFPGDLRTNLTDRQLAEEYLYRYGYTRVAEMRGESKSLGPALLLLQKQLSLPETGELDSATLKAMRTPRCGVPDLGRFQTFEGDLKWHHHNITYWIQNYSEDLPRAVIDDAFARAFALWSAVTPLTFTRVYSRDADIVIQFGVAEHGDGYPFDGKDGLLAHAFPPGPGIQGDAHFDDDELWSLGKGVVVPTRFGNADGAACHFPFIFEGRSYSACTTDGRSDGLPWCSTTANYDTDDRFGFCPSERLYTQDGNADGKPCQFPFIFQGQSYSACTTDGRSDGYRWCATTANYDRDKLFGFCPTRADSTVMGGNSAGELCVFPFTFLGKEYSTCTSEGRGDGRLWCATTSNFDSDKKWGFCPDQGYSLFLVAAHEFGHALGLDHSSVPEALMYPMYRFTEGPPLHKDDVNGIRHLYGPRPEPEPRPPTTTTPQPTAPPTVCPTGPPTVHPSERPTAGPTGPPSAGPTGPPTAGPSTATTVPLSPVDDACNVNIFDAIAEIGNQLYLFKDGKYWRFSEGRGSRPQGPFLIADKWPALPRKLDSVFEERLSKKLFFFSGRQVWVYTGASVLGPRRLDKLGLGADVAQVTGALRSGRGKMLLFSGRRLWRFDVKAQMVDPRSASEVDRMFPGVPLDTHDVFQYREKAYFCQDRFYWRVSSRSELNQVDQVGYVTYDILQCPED
# [2] = target: Macrophage metalloelastase (Homo sapiens, UniProt P39900); assay: Inhibition of recombinant human MMP-12 using Mca-Lys-Pro-Leu-Gly-Leu-Dap(Dnp)-Ala-Arg-NH2 as substrate preincubated for 3 hrs followed by substrate addition measured every 10 secs for 15 mins by fluorometric assay
# Macrophage metalloelastase, sequence (P39900 whole entry): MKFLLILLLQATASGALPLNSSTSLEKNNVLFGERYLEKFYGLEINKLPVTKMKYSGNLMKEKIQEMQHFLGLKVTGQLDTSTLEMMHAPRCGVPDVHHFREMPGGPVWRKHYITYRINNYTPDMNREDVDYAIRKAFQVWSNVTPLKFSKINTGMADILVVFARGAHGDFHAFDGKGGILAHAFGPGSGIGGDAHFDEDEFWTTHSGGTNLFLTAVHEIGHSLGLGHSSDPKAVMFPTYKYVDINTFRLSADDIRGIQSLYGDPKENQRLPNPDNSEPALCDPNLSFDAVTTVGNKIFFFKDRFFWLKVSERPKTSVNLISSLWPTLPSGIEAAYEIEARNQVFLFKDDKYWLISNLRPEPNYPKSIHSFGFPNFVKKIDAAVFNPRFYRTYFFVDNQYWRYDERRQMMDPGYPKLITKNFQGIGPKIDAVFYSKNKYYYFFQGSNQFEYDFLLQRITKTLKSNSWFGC
# [3] = target: 72 kDa type IV collagenase (Homo sapiens, UniProt P08253); assay: Inhibition of recombinant human MMP-2 using Mca-Lys-Pro-Leu-Gly-Leu-Dap(Dnp)-Ala-Arg-NH2 as substrate preincubated for 3 hrs followed by substrate addition measured every 10 secs for 15 mins by fluorometric assay
# 72 kDa type IV collagenase, sequence (P08253 whole entry): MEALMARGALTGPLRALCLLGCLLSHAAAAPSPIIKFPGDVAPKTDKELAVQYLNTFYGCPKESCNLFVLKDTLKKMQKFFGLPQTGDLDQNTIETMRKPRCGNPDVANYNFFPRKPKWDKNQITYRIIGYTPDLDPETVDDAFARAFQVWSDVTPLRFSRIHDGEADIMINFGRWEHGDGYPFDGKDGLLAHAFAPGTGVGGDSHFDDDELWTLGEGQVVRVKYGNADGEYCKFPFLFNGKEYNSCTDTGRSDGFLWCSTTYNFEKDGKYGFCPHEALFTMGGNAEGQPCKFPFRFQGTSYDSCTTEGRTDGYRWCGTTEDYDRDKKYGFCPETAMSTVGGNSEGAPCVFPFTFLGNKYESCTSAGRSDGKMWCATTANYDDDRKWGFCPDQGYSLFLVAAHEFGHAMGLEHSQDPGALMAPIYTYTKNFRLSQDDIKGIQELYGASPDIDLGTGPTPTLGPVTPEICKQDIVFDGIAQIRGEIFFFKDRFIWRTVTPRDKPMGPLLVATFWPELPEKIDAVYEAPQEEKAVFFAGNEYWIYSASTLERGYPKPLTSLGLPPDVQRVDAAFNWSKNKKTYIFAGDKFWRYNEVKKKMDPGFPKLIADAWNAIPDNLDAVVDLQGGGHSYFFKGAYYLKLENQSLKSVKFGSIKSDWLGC
# [4] = Metal chelating activity assessed as compound-Zn2+ complex formation by measuring free metal ion levels at compound to metal molar ratio 10 at pH 6 by potentiometric titration method
# [5] = target: Matrix metalloproteinase-14 (Homo sapiens, UniProt P50281); assay: Inhibition of recombinant human MMP-14 catalytic domain using Mca-Lys-Pro-Leu-Gly-Leu-Dap(Dnp)-Ala-Arg-NH2 as substrate preincubated for 3 hrs followed by substrate addition measured every 10 secs for 15 mins by fluorometric assay
# Homo sapiens [6] = organism: Homo sapiens; assay: Selectivity ratio of IC50 for recombinant human MMP-2 to IC50 for recombinant human MMP-12
# [7] = Metal chelating activity assessed as compound-Zn2+ complex formation at 1:2 metal to compound molar ratio at pH 3 to 8 by potentiometric titration method
# Summary of the method: (§1)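 pH-potentiometric titration in 60% w/w DMSO/H2O, 25.0 ± 0.1 °C, I 0.1 M KCl, 0.1 M KOH titrant. Glass electrode calibrated with HCl/KOH via Gran's method. Ligand (4−7) × 10−4 M at Zn:L 0:1, 1:1 and 1:2, in duplicate. pKw 15.75. Constants were fitted in Hyperquad with a Zn(II) hydrolysis model included.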
# Homo sapiens [8] = organism: Homo sapiens; assay: Selectivity ratio of IC50 for recombinant human MMP-9 to IC50 for recombinant human MMP-12
# [9] = Metal chelating activity assessed as compound-Zn2+ complex formation at 1:1 metal to compound molar ratio at pH 3 to 8 by potentiometric titration method; summary of the method: as §1
# [10] = Protonation constant, log K of the compound; format: physicochemical; conditions: 60% w/w DMSO/H2O; summary of the method: as §1
# Interstitial collagenase = target: T1, Interstitial collagenase (Homo sapiens, UniProt P03956); assay: Inhibition of recombinant human MMP-1 using Mca-Lys-Pro-Leu-Gly-Leu-Dap(Dnp)-Ala-Arg-NH2 as substrate preincubated for 3 hrs followed by substrate addition measured every 10 secs for 15 mins by fluorometric assay
# T1 sequence (P03956 whole entry): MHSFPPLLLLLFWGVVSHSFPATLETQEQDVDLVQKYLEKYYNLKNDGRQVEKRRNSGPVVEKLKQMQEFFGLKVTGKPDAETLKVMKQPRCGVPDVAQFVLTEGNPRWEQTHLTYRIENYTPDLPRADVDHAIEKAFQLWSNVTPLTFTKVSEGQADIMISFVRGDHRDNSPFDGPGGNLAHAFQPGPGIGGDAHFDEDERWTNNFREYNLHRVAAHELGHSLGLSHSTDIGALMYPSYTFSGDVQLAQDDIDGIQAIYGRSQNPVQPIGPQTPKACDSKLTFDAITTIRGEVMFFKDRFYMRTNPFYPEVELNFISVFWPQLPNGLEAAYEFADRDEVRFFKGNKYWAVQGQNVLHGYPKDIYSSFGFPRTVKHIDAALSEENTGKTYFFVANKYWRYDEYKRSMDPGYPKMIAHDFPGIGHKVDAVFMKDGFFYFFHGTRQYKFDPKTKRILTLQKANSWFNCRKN
# Homo sapiens [11] = organism: Homo sapiens; assay: Selectivity ratio of IC50 for recombinant human MMP-14 catalytic domain to IC50 for recombinant human MMP-12
# [12] = Metal chelating activity assessed as compound-Zn2+ complex formation at 1:1 metal to compound molar ratio at pH 3 to 8 by 1H NMR method
# [13] = Drug level in KCl/DMSO/water solution treated with 2-(2-((4'-Methoxy-[1,1'-biphenyl]-4-yl)sulfonyl)phenyl)-acetic hydroxamic acid; format: physicochemical; conditions: buffer
Compound,IC50 [1],IC50 [2],IC50 [3],log(activity) [4],IC50 [5],Ratio IC50 (Homo sapiens [6]),Activity [7],Ratio IC50 (Homo sapiens [8]),Activity [9],log K [10],IC50 (Interstitial collagenase),Ratio IC50 (Homo sapiens [11]),Activity [12],Drug metabolism [13]
COc1ccc(-c2ccc(Sc3ccccc3CC(=O)NS(C)(=O)=O)cc2)cc1,18 µM,3.3 µM,–,6.1,–,–,inactive,–,Active,5.5,–,–,Active,–
COc1ccc(-c2ccc(S(=O)(=O)c3ccccc3C(=O)CS(C)(=O)=O)cc2)cc1,> 10 µM,> 10 µM,> 10 µM,–,–,–,–,–,–,–,–,–,–,–
COc1ccc(-c2ccc(S(=O)(=O)c3ccccc3CC(=O)NS(=O)(=O)C(F)(F)F)cc2)cc1,24.5 µM,7.5 µM,2.5 µM,6.91,–,–,inactive,–,Active,< 2,–,–,Active,–
COc1ccc(-c2ccc(S(=O)(=O)c3ccccc3CC(=O)NS(C)(=O)=O)cc2)cc1,3.7 µM,3.5 µM,3.6 µM,6.56,–,–,Active,–,Active,5.5,–,–,Active,–
COc1ccc(-c2ccc(Sc3ccccc3CC(=O)NS(=O)(=O)C(F)(F)F)cc2)cc1,50 µM,2.1 µM,46 µM,6.75,–,–,inactive,–,Active,< 2,–,–,Active,–
COc1ccc(-c2ccc(S(=O)(=O)c3ccccc3CC(=O)O)cc2)cc1,–,–,–,6.1,–,–,Active,–,Active,–,–,–,–,Metabolite_Detected
COc1ccc(-c2ccc(Sc3ccccc3C(=O)CS(C)(=O)=O)cc2)cc1,332 µM,230 µM,230 µM,–,–,–,–,–,–,–,–,–,–,–

# The remaining compounds from weak to strong by IC50 [2], led by results:
IC50 [1],IC50 [2],IC50 [3],log(activity) [4],IC50 [5],Ratio IC50 (Homo sapiens [6]),Activity [7],Ratio IC50 (Homo sapiens [8]),Activity [9],log K [10],IC50 (Interstitial collagenase),Ratio IC50 (Homo sapiens [11]),Activity [12],Drug metabolism [13],Compound
–,0.6 µM,–,–,–,–,–,–,–,–,–,–,–,–,COc1ccc(-c2ccc(S(=O)(=O)c3ccccc3CP(=O)(O)O)cc2)cc1
14.3 µM,0.51 µM,1.35 µM,6.14,–,–,Active,–,Active,–,–,–,–,–,COc1ccc(-c2ccc(S(=O)(=O)c3ccccc3C(CCC(=O)O)C(=O)O)cc2)cc1 (centres undefined)
1.12 µM,0.25 µM,0.25 µM,–,–,–,–,–,–,–,–,–,–,–,COc1ccc(-c2ccc(Sc3ccccc3CP(=O)(O)O)cc2)cc1
–,0.04 µM,–,6.04,–,–,inactive,–,Active,–,–,–,–,–,COc1ccc(-c2ccc(Sc3ccccc3CC(=O)O)cc2)cc1
1.43 µM,0.04 µM,0.414 µM,6.13,4 µM,–,Active,–,Active,9.03 to 9.35,> 10 µM,–,–,–,COc1ccc(-c2ccc(S(=O)(=O)c3ccccc3C3CCC(=O)N(O)C3=O)cc2)cc1 (centres undefined)
5.8 µM,0.033 µM,0.67 µM,6.05,40 µM,20,Active,176,Active,9.03 to 9.35,260 µM,1200,–,–,COc1ccc(-c2ccc(Sc3ccccc3C3CCC(=O)N(O)C3=O)cc2)cc1 (centres undefined)
2.96 µM,0.026 µM,0.66 µM,6.04,–,–,Active,–,Active,–,–,–,–,–,COc1ccc(-c2ccc(Sc3ccccc3C(CCC(=O)O)C(=O)O)cc2)cc1 (centres undefined)
–,0.004 µM,–,6.04,2 µM,–,Active,–,Active,10.29,250 µM,–,–,–,COc1ccc(-c2ccc(Sc3ccccc3CC(=O)NO)cc2)cc1
